From ChEMBL document CHEMBL3227952, “Potential organ- or tumor-imaging agents. 18. Radioiodinated diamines and bisquaternaries” (J Med Chem, 1979)

What was measured:
[1] = Drug uptake in Sprague-Dawley rat diaphragm at 11.9 to 12.1 uCi, iv after 2 hrs by liquid scintillation counting; assay type: ADME, organism-based; settings: in vivo
[2] = Drug uptake in Sprague-Dawley rat bone marrow at 11.9 to 12.1 uCi, iv after 0.5 hrs by liquid scintillation counting; assay type: ADME, organism-based; settings: in vivo
Summary of the method: (§1)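 Dosing was by tail vein under ether. Five rats were killed by exsanguination at each time. Organs were rinsed, blotted and weighed, with duplicate samples in cellulose acetate capsules. Samples were counted in a well-scintillation gamma counter at 87% efficiency. Results are % administered dose/g, mean ± SEM.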

[3] = Drug uptake in Sprague-Dawley rat bone marrow at 11.9 to 12.1 uCi, iv after 2 hrs by liquid scintillation counting; assay type: ADME, organism-based; settings: in vivo
Blood [4] = assay: Drug uptake in Sprague-Dawley rat blood at 11.9 to 12.1 uCi, iv after 2 hrs by liquid scintillation counting; assay type: ADME, organism-based; settings: in vivo
[5] = Drug uptake in Sprague-Dawley rat dorsolateral prostate at 11.9 to 12.1 uCi, iv after 0.5 hrs by liquid scintillation counting; assay type: ADME, organism-based, Prostate gland; settings: in vivo
Lung [6] = assay: Drug uptake in Sprague-Dawley rat lung at 11.9 to 12.1 uCi, iv after 2 hrs by liquid scintillation counting; assay type: ADME, organism-based; settings: in vivo, in the assay text read “gamma counting” for “liquid scintillation counting”
Summary of the method: (§2)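 Five rats per time point were exsanguinated under ether. Organs were excised, rinsed, blotted and weighed. Duplicate samples were counted in a well-scintillation gamma counter (87% efficiency). Results are % administered dose/g, mean ± SEM.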

[7] = Drug uptake in Sprague-Dawley rat dorsolateral prostate at 11.9 to 12.1 uCi, iv after 2 hrs by liquid scintillation counting; assay type: ADME, organism-based, Prostate gland; settings: in vivo
Heart [8] = assay: Drug uptake in Sprague-Dawley rat heart at 11.9 to 12.1 uCi, iv after 0.5 hrs by liquid scintillation counting; assay type: ADME, organism-based; settings: in vivo
Testes [9] = assay: Drug uptake in Sprague-Dawley rat testes at 11.9 to 12.1 uCi, iv after 2 hrs by liquid scintillation counting; assay type: ADME, organism-based, Testis; settings: in vivo, in the assay text read “well-scintillation gamma counting” for “liquid scintillation counting”; summary of the method: as §2
Kidney [10] = assay: Drug uptake in Sprague-Dawley rat kidney at 11.9 to 12.1 uCi, iv after 0.5 hrs by liquid scintillation counting; assay type: ADME, organism-based; settings: in vivo
Adrenal [11] = assay: Drug uptake in Sprague-Dawley rat adrenal at 11.9 to 12.1 uCi, iv after 2 hrs by liquid scintillation counting; assay type: ADME, organism-based, Adrenal gland; settings: in vivo; summary of the method: as §1
Adrenal [12] = assay: Drug uptake in Sprague-Dawley rat adrenal at 11.9 to 12.1 uCi, iv after 0.5 hrs by liquid scintillation counting; assay type: ADME, organism-based, Adrenal gland; settings: in vivo
Spleen [13] = assay: Drug uptake in Sprague-Dawley rat spleen at 11.9 to 12.1 uCi, iv after 0.5 hrs by liquid scintillation counting; assay type: ADME, organism-based; settings: in vivo
Spleen [14] = assay: Drug uptake in Sprague-Dawley rat spleen at 11.9 to 12.1 uCi, iv after 2 hrs by liquid scintillation counting; assay type: ADME, organism-based; settings: in vivo, in the assay text read “well-scintillation gamma counting” for “liquid scintillation counting”; summary of the method: as §2
Heart [15] = assay: Drug uptake in Sprague-Dawley rat heart at 11.9 to 12.1 uCi, iv after 2 hrs by liquid scintillation counting; assay type: ADME, organism-based; settings: in vivo, in the assay text read “gamma counting” for “liquid scintillation counting”; summary of the method: as §1
Duodenum [16] = assay: Drug uptake in Sprague-Dawley rat duodenum at 11.9 to 12.1 uCi, iv after 2 hrs by liquid scintillation counting; assay type: ADME, organism-based; settings: in vivo, in the assay text read “gamma counting” for “liquid scintillation counting”; summary of the method: as §1
[17] = Drug uptake in Sprague-Dawley rat ventral prostate at 11.9 to 12.1 uCi, iv after 0.5 hrs by liquid scintillation counting; assay type: ADME, organism-based, Prostate gland; settings: in vivo
Pancreas [18] = assay: Drug uptake in Sprague-Dawley rat pancreas at 11.9 to 12.1 uCi, iv after 0.5 hrs by liquid scintillation counting; assay type: ADME, organism-based; settings: in vivo; summary of the method: as §2
Testes [19] = assay: Drug uptake in Sprague-Dawley rat testes at 11.9 to 12.1 uCi, iv after 0.5 hrs by liquid scintillation counting; assay type: ADME, organism-based, Testis; settings: in vivo; summary of the method: as §2
Thyroid gland [20] = assay: Drug uptake in Sprague-Dawley rat thyroid at 11.9 to 12.1 uCi, iv after 0.5 hrs by liquid scintillation counting; assay type: ADME, organism-based; settings: in vivo; summary of the method: as §2
Duodenum [21] = assay: Drug uptake in Sprague-Dawley rat duodenum at 11.9 to 12.1 uCi, iv after 0.5 hrs by liquid scintillation counting; assay type: ADME, organism-based; settings: in vivo
Liver [22] = assay: Drug uptake in Sprague-Dawley rat liver at 11.9 to 12.1 uCi, iv after 0.5 hrs by liquid scintillation counting; assay type: ADME, organism-based; settings: in vivo; summary of the method: as §2
[23] = Drug uptake in Sprague-Dawley rat ventral prostate at 11.9 to 12.1 uCi, iv after 2 hrs by liquid scintillation counting; assay type: ADME, organism-based, Prostate gland; settings: in vivo; summary of the method: as §2
Liver [24] = assay: Drug uptake in Sprague-Dawley rat liver at 11.9 to 12.1 uCi, iv after 2 hrs by liquid scintillation counting; assay type: ADME, organism-based; settings: in vivo, in the assay text read “gamma counting” for “liquid scintillation counting”; summary of the method: as §2
Pituitary gland [25] = assay: Drug uptake in Sprague-Dawley rat pituitary at 11.9 to 12.1 uCi, iv after 0.5 hrs by liquid scintillation counting; assay type: ADME, organism-based; settings: in vivo
Thyroid gland [26] = assay: Drug uptake in Sprague-Dawley rat thyroid at 11.9 to 12.1 uCi, iv after 2 hrs by liquid scintillation counting; assay type: ADME, organism-based; settings: in vivo, in the assay text read “well-scintillation gamma counting” for “liquid scintillation counting”; summary of the method: as §2
Kidney [27] = assay: Drug uptake in Sprague-Dawley rat kidney at 11.9 to 12.1 uCi, iv after 2 hrs by liquid scintillation counting; assay type: ADME, organism-based; settings: in vivo, in the assay text read “gamma counting” for “liquid scintillation counting”; summary of the method: as §2
Pancreas [28] = assay: Drug uptake in Sprague-Dawley rat pancreas at 11.9 to 12.1 uCi, iv after 2 hrs by liquid scintillation counting; assay type: ADME, organism-based; settings: in vivo, in the assay text read “well-scintillation gamma counting” for “liquid scintillation counting”; summary of the method: as §2
Blood [29] = assay: Drug uptake in Sprague-Dawley rat blood at 11.9 to 12.1 uCi, iv after 0.5 hrs by liquid scintillation counting; assay type: ADME, organism-based; settings: in vivo
[30] = Drug uptake in Sprague-Dawley rat diaphragm at 11.9 to 12.1 uCi, iv after 0.5 hrs by liquid scintillation counting; assay type: ADME, organism-based; settings: in vivo; summary of the method: as §1
Brain [31] = assay: Drug uptake in Sprague-Dawley rat brain at 11.9 to 12.1 uCi, iv after 2 hrs by liquid scintillation counting; assay type: ADME, organism-based; settings: in vivo
Lung [32] = assay: Drug uptake in Sprague-Dawley rat lung at 11.9 to 12.1 uCi, iv after 0.5 hrs by liquid scintillation counting; assay type: ADME, organism-based; settings: in vivo
Pituitary gland [33] = assay: Drug uptake in Sprague-Dawley rat pituitary at 11.9 to 12.1 uCi, iv after 2 hrs by liquid scintillation counting; assay type: ADME, organism-based; settings: in vivo, in the assay text read “well-scintillation gamma counting” for “liquid scintillation counting”; summary of the method: as §2
Brain [34] = assay: Drug uptake in Sprague-Dawley rat brain at 11.9 to 12.1 uCi, iv after 0.5 hrs by liquid scintillation counting; assay type: ADME, organism-based; settings: in vivo

Compound `CN(C)Cc1ccc(CN(C)C)c([125I])c1` has a Drug uptake [1] of 0.114 % ID/g, a Drug uptake [2] of 0.483 % ID/g and a Drug uptake [3] of 0.569 % ID/g. It also gave a Drug uptake (Blood [4]) of 0.038 % ID/g, a Drug uptake [5] of 0.657 % ID/g and a Drug uptake (Lung [6]) of 1.065 % ID/g. It also gave a Drug uptake [7] of 0.614 % ID/g, a Drug uptake (Heart [8]) of 0.367 % ID/g and a Drug uptake (Testes [9]) of 0.163 % ID/g. The Drug uptake (Kidney [10]) was 3.598 % ID/g, the Drug uptake (Adrenal [11]) was 1.84 % ID/g and the Drug uptake (Adrenal [12]) was 2.287 % ID/g. The Drug uptake (Spleen [13]) was 1.402 % ID/g, the Drug uptake (Spleen [14]) was 1.511 % ID/g and the Drug uptake (Heart [15]) was 0.174 % ID/g. For the same compound, the Drug uptake (Duodenum [16]) was 0.349 % ID/g, the Drug uptake [17] was 0.673 % ID/g and the Drug uptake (Pancreas [18]) was 0.737 % ID/g. For the same compound, the Drug uptake (Testes [19]) was 0.154 % ID/g, the Drug uptake (Thyroid gland [20]) was 5.001 % ID/g and the Drug uptake (Duodenum [21]) was 1.053 % ID/g. It also gave a Drug uptake (Liver [22]) of 1.069 % ID/g, a Drug uptake [23] of 0.588 % ID/g and a Drug uptake (Liver [24]) of 1.042 % ID/g. For the same compound, the Drug uptake (Pituitary gland [25]) was 0.899 % ID/g, the Drug uptake (Thyroid gland [26]) was 3.114 % ID/g and the Drug uptake (Kidney [27]) was 2.225 % ID/g. It also gave a Drug uptake (Pancreas [28]) of 0.349 % ID/g, a Drug uptake (Blood [29]) of 0.05 % ID/g and a Drug uptake [30] of 0.241 % ID/g. The Drug uptake (Brain [31]) was 1.255 % ID/g, the Drug uptake (Lung [32]) was 1.993 % ID/g and the Drug uptake (Pituitary gland [33]) was 0.684 % ID/g. It also gave a Drug uptake (Brain [34]) of 1.791 % ID/g.
